Reference: PubChem BioAssay AID504535 (Broad Institute, 2011)
“And” between values parts separate entries of the source, which are not always exact repeats. Identical values can stand only once. Results filed as inconclusive are left out. The source made the active and inactive calls.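 The calls were made as follows: active = luminescence drop with fitted half-effect dose at most ten times the top tested dose, in every repeat; inconclusive = repeats disagree, flat moderate inhibition, or unreliable curve fit; inactive = every repeat flat, too weak, or signal rising.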

Test system: HMLE_shECad viability, CellTiter-Glo luminescence, 72 h
Assay: inhibitors of HMLE_shECad breast CSC-like cells, dose response, cell-based, CellTiter-Glo luminescence, primary HTS retest, dry powder, set 5 (AID 504535)
Conditions: not given
Summary of the method: (§1)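 Assay system – HMLE_shECad model of breast cancer stem cells · Timing – about 72 h compound exposure at 37 °C, 5% CO2 · Technique – CellTiter-Glo luminescence · Read-out – cell viability from luminescent ATP signal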

| Structure (SMILES) | AC50 |
| --- | --- |
| Cc1cc(Br)ccc1OCC(=O)N/N=C/c1ccc[nH]1 | 3.76 µM |
| N#Cc1csc(NC(=O)c2ccc(COc3ccccc3)o2)n1 | 18.1 µM |
| Cc1ccc(OCc2ccc(C(=O)Nc3nc(C)cs3)o2)cc1 | 2.51 µM |
| COc1cccc(OCc2ccc(C(=O)Nc3nc(C)cs3)o2)c1 | 0.348 µM |
| CC(C)c1ccc(/C=C/C(=O)Nc2cncs2)cc1 | 11.4 µM |
| CC(C)Cc1ccc(/C=C/C(=O)NC2=NCCS2)cc1 | 0.57 µM |
| Cc1csc(NC(=O)c2ccc(COC3CCCCC3)o2)n1 | 17 µM |
| O=C(COc1c(Cl)cc(Cl)cc1Cl)N/N=C/c1ccc[nH]1 | 1.44 µM |
| Cc1csc(NC(=O)c2ccc(COCc3ccccc3)o2)n1 | 6.04 µM |
| Cc1csc(NC(=O)c2ccc(CCc3ccccc3)o2)n1 | 0.895 µM |
| CC(C)c1ccc(/C=C/C(=O)NC2=NCCS2)cc1 | 2.97 µM |
| CCc1ccc(/C=C/C(=O)NC2=NCCS2)cc1 | 1.67 µM |
| CC(C)c1ccc(/C=C/C(=O)N(C)C2=NCCS2)cc1 | 21.2 µM |
| O=C(Nc1nc(C(F)(F)F)cs1)c1ccc(COc2ccccc2)o1 | 13.2 µM |
| N#Cc1ccc(/C=C/C(=O)NC2=NCCS2)cc1 | 29.2 µM |
| Cc1csc(NC(=O)c2ccc(COc3ccccn3)o2)n1 | 17.8 µM |
| Cc1cc(C)c(OCC(=O)N/N=C/c2ccc[nH]2)c(C)c1 | 9.43 µM |
| Cc1csc(NC(=O)c2ccc(CNc3ccccc3)o2)n1 | 0.676 µM |
| Cc1cccc(OCc2ccc(C(=O)Nc3nc(C)cs3)o2)c1 | 0.259 µM and 0.332 µM |

Test system: not listed separately
Assay: as above
Conditions: HMLE_shECad viability, CellTiter-Glo luminescence, 72 h; at 19.5 µM (top of the series)
Summary of the method: as §1

| Structure (SMILES) | activity change, negative = inhibition |
| --- | --- |
| CC(C)NC(=O)c1ccc(COc2ccccc2)o1 | -14.2% (inactive) |
| Cc1csc(NCc2ccc(COc3ccccc3)o2)n1 | -11.4% (inactive) |
| CCN(CC)C(=O)c1ccc(COc2ccccc2)o1 | 8.61% (inactive) |
| Cn1c(C(=O)NC2=NCCS2)cc2ccccc21 | -9.82% (inactive) |
| C/C(=C\C(=O)NC1=NCCS1)c1ccc(CC(C)C)cc1 | 3.46% (inactive) |
| C/C(=C\C(=O)NC1=NCCS1)c1ccc(C)cc1 | -1.94% (inactive) |
| Cc1csc(NC(=O)c2ccc(COc3cccc(S(C)(=O)=O)c3)o2)n1 | -13.6% (inactive) |
| CNC(=O)c1csc(NC(=O)c2ccc(COc3ccccc3)o2)n1 | -8.68% (inactive) |
| COCc1ccc(C(=O)Nc2nc(C)cs2)o1 | 1.05% (inactive) |
| O=C(Nc1nncs1)c1ccc(COc2ccccc2)o1 | -7.89% (inactive) |

Same assay, conditions: HMLE_shECad viability, CellTiter-Glo luminescence, 72 h; at 30 µM (top of the series)

| Structure (SMILES) | activity change, negative = inhibition |
| --- | --- |
| Cc1ccc2cc(C(=O)NC3=NCCS3)n(C)c2c1 | -12.6% (inactive) |
